Assay results: ChEMBL document CHEMBL1141852, “Two auronols from Pseudolarix amabilis” (1999)
≈ marks a conversion by molar mass, not a printed value. Calls of active or inactive are those of the source. The calls are words filed in the database; no cut-off is given here.

Columns and labels:
[1] = system: Trichophyton mentagrophytes; test: Antimicrobial activity against Trichophyton mentagrophytes; format: functional
How it was run: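 Microdilution in 96-well plates. The Trichophyton mentagrophytes inoculum was spores scraped from fungal growth into Mycophil broth. Pure compounds were tested at final 50 down to 0.20 µg/mL in twofold steps. Incubation was at 30 or 37 °C. MIC was taken as the lowest concentration inhibiting at least 80% of growth.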

Candida albicans = test: Antimicrobial activity against Candida albicans; format: functional
How it was run: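 Broth microdilution in 96-well plates. Inoculum was a 24 h Candida albicans culture diluted in Sabouraud dextrose broth. Incubation was at 30 or 37 °C. MIC was taken as the lowest concentration giving at least 80% growth inhibition.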

O=c1c(O)c(-c2cc(O)c(O)c(O)c2)oc2cc(O)cc(O)c12 [MYRICETIN]
MIC [1]: 50 µg/mL (≈ 157 µM)

COC(=O)C1=CC[C@@]23CC[C@@H]([C@@](C)(/C=C/C=C(\C)C(=O)O)OC2=O)[C@@]3(O)CC1
Activity (Candida albicans): inactive | Activity [1]: inactive

COC(=O)C1=CC[C@@]23CC[C@@H]([C@@](C)(/C=C/C=C(\C)C(=O)O)OC2=O)[C@@]3(OC(C)=O)CC1 [PSEUDOLARIC ACID B]
MFC (Candida albicans): 6.25 µg/mL (≈ 14.5 µM) | MIC (Candida albicans): 3.12 µg/mL (≈ 7.23 µM)

COC(=O)C1=CC[C@@]23CC[C@@H]([C@@](C)(/C=C/C=C(\C)C(=O)O[C@@H]4O[C@H](CO)[C@@H](O)[C@H](O)[C@H]4O)OC2=O)[C@@]3(OC(C)=O)CC1
Activity (Candida albicans): inactive | Activity [1]: inactive

O=C1c2c(O)cc(O)cc2OC1(O)Cc1cc(O)c(O)c(O)c1 (configuration not stated)
Activity (Candida albicans): inactive | Activity [1]: inactive

COc1c(O)cc(CC2(O)Oc3cc(O)cc(O)c3C2=O)cc1O (configuration not stated)
Activity (Candida albicans): inactive | Activity [1]: inactive

CC(=O)O[C@]12CCC(C)=CC[C@]13CC[C@H]2[C@@](C)(/C=C/C=C(\C)C(=O)O[C@@H]1O[C@H](CO)[C@@H](O)[C@H](O)[C@H]1O)OC3=O
Activity (Candida albicans): inactive | Activity [1]: inactive

C[C@@H]1[C@H](O)[C@@H](C)/C=C/C=C/C=C/C=C/C=C/C=C/C=C/[C@H](O[C@@H]2O[C@H](C)[C@@H](O)[C@H](N)[C@@H]2O)C[C@@H]2O[C@](O)(C[C@@H](O)C[C@@H](O)[C@H](O)CC[C@@H](O)C[C@@H](O)CC(=O)O[C@H]1C)C[C@H](O)[C@H]2C(=O)O [AMPHOTERICIN B]
MFC (Candida albicans): 0.39 µg/mL (≈ 0.422 µM) | Activity [1]: inactive

C/C(=C\C=C\[C@@]1(C)OC(=O)[C@]23CC=C(C(=O)O)CC[C@]2(O)[C@H]1CC3)C(=O)O
Activity (Candida albicans): inactive | Activity [1]: inactive
